Compound activity deposited in PubChem by The Scripps Research Institute Molecular Screening Center.
Sampled rows, rich in hits. Any-hit rate of the full collection: about 4.6%.
TAAR1 antagonist: human TAAR1 antagonism. CHO RD-HGA16 TAAR1, Fluo-8 calcium fluorescence, antagonist. inhibition, % at 3 µM. actives 1.5% (n = 360,000). Q96RJ0;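 active means inhibition above a per-plate cutoff, the mean inhibition of test compounds on that plate plus 3 SD, cut at about 49% in these data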;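 further: 0% = DMSO plus EC80 beta-PEA response and 100% = DMSO alone without agonist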
Target sequence (Q96RJ0 whole entry, looked up): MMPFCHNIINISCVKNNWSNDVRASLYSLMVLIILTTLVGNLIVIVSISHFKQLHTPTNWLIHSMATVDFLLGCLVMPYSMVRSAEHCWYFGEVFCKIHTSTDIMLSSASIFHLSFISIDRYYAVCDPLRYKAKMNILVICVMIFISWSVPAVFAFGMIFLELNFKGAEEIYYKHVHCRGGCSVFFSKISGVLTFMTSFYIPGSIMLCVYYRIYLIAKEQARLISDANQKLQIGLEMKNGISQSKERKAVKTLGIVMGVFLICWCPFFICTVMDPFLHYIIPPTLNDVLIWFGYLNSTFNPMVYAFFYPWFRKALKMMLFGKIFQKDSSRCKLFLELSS
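Test system – hTAAR1-expressing CHO RD-HGA16 cells, Gα16-coupled · Reagent – β-PEA at EC80 concentration, post-compound challenge · Compound dosing – 3 µM, single point · Timing – 140 s kinetic read after compound, 140 s after agonist · Detection – Fluo-8 intracellular calcium dye fluorescence, real-time kinetic reads · Control set – DMSO and EC80 PEA controls · Repeats – n of 1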
GPR7 antagonist: blocks human GPR7 receptor signaling; P48145; actives 1.1% (n = 290,000); GPR7-expressing cells, fluorescence antagonist assay; AID 1861; inhibition, % at 4.4 µM; in the data active means inhibition above about 16%, passing the limit was not always enough;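 further: cells stimulated with the agonist NPW; 0% = agonist with vehicle and 100% = vehicle without agonist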
Target sequence (P48145 whole entry, looked up): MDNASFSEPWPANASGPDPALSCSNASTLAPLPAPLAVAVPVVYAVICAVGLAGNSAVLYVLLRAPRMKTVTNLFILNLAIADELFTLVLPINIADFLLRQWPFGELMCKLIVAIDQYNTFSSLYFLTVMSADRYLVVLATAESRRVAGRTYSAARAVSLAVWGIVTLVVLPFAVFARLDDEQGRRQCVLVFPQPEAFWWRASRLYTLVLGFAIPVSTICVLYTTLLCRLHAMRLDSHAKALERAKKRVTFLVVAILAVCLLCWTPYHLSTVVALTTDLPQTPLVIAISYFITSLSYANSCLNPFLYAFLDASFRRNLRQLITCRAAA
OX1R antag-1: antagonists of human orexin 1 receptor; CHO/OX1R cells, Fluo-8 calcium fluorescence, orexin A; inhibition, % at 5 µM; actives 0.43% (n = 330,000); AID 434989;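 active means inhibition above its plate's threshold, mean inhibition of all tested compounds on the plate plus 3 SD, cut at about 37% in these data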;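 further: 0% = orexin A challenge wells and 100% = SB-334867-A antagonist wells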
OX1R antag-2: blocks the human orexin 1 receptor; O43613; OX1R-expressing cells, FRET antagonist read-out; inhibition, % at 6.6 µM; actives 1.8% (n = 330,000); in the data active means inhibition mostly above about 38%, no sharp cut-off; inactive means mostly below about 40%;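 further: 0% = agonist challenge alone and 100% = reference antagonist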
TAAR1 agonist: human TAAR1 agonism; activation, % at 3 µM; AID 624467; CHO RD-HGA16 TAAR1, Fluo-8 calcium fluorescence; vehicle wells 0%, saturating PEA agonist 100%; actives 0.99% (n = 360,000); Q96RJ0;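 active means activation above the mean activation of all test compounds in the run plus 3 SD, cut at about 38% in these data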
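System: CHO RD-HGA16 cells carrying human TAAR1 plus Gα16; Incubation: 17-24 h seeding, 75 min 37 °C dye, 30 min RT; Measured by: Fluo-8 fluorescence, 5 s baseline then 140 s kinetic read; Control set: DMSO and PEA EC100; Replication: single well for each compound.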
CHO parental Ca: signal in parental CHO cells, OX1R antagonist counter-screen. parental CHO-K1, ATP-induced calcium, Fluo-8 fluorescence. inhibition, % at 5.6 µM. actives 0.63% (n = 330,000);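 active means inhibition above that plate's mean sample inhibition plus 3 SD, cut at about 26% in these data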;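 further: 0% = ATP-challenged DMSO wells and 100% = DMSO wells without ATP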
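Material: parental CHO cells / Compound: single nominal dose of 5.6 µM per compound / Signal: Fluo-8 fluorescence / Replicates: singlicate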
GPR7 antag conf: human GPR7 antagonism, confirmation assay; shares compounds with GPR7 antagonist; GPR7-expressing cells, calcium fluorescence antagonist mode; inhibition, % at 4.4 µM; actives 52% (n = 2,400); in the data active means inhibition above about 24%;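 further: stimulated with the GPR7 agonist NPW; 0% = agonist plus vehicle and 100% = vehicle alone without agonist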
MCHR1 antagonist: counter-screen for GPR7 antagonists: antagonists of human MCHR1; shares compounds with GPR7 antagonist; inhibition, % at 4.4 µM; actives 62% (n = 2,400); AID 2148; MCHR1-expressing cells, fluorescence antagonist assay; in the data active means inhibition above about 22%;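 further: 0% = vehicle with agonist and 100% = vehicle without agonist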
The depositor's hits bear a star; nt = not tested or not shown.

SMILES	TAAR1 antagonist	GPR7 antagonist	OX1R antag-1	OX1R antag-2	TAAR1 agonist	CHO parental Ca	GPR7 antag conf	MCHR1 antagonist
COc1ccc(N2CCN(C(=O)CSc3ccc(C)cc3)CC2)cc1	5	1	-11	14	4	-2	nt	nt
CC(=O)c1ccc(OCC(O)CN(C)CCOc2ccc(Br)cc2)cc1 (configuration not stated)	8	23*	-11	7	4	17	37*	55*
Cc1ccc(CN(C(=O)c2c(F)cccc2F)C2CC(C)(C)NC(C)(C)C2)o1	5	25*	-12	12	5	0	9	3
CCOC(=O)CSC1=NC(=O)/C(=C/c2ccc(OC)cc2)S1	nt	29*	3	40	nt	-3	72*	72*
Cc1cccn2c(CN[C@@H]3CCCC[C@H]3c3ccccc3)c(C(=O)N3CCOCC3)nc12	31	29*	-58	28	8	-21	19	25*
CCSc1nsc(NC(=O)Nc2ccc(F)cc2F)n1	nt	54*	15	43*	nt	74*	52*	55*
CC(=O)Nc1cccc(-c2ccnc3c2CC(C)(C(=O)Nc2ccc(Cl)c(C(F)(F)F)c2)O3)c1 (configuration not stated)	3	nt	nt	nt	11	nt	nt	nt
OCCN1CCN(CC(O)COc2ccc(C34CC5CC(CC(C5)C3)C4)cc2)CC1 (configuration not stated)	-6	40*	-7	10	20	9	35*	51*
NS(=O)(=O)c1cccc(NC(=O)c2cccs2)c1	-4	-11	-17	1	-1	-8	nt	nt
COC(=O)C1=C(C)N(Cc2ccc(C(F)(F)F)cc2)C(=NCc2cccc(C(F)(F)F)c2)NC1c1ccccc1C(F)(F)F (configuration not stated)	-19	nt	nt	nt	0	nt	nt	nt
O=C(CSc1nnc(-c2cccc(S(=O)(=O)N3CCCC3)c2)n1-c1ccccc1)Nc1ccc(C(=O)O)cc1	-10	26*	-16	8	2	-14	11	13
CN1/C(=C/C(=O)COC(=O)CN2C(=O)C3CC=CCC3C2=O)C(C)(C)c2ccccc21 (configuration not stated)	20	nt	nt	nt	2	nt	nt	nt
C[C@@H]1CN([C@@H](C)CO)C(=O)CCCn2cc(nn2)CO[C@H]1CN(C)C(=O)NC1CCCCC1	4	nt	nt	nt	5	nt	nt	nt
CC(C)NC(=O)N(C)C[C@@H]1OCc2cn(nn2)CCCC(=O)N([C@@H](C)CO)C[C@H]1C	-1	nt	nt	nt	0	nt	nt	nt
C[C@H]1NS(=O)(=O)c2cccc(Cl)c2O[C@@H]1c1ccccc1	15	nt	nt	nt	1	nt	nt	nt
CCOC(=O)C1CCN(C(=O)c2ccc3c(c2)NC(=O)/C(=C\c2ccc(C)cc2)S3)CC1	-7	33*	-33	7	4	-38	22	46*
Cc1cccc(NC(=O)Nc2nnc([C@@H]3C[C@H](O)[C@@H](CO)O3)s2)c1	-4	nt	nt	nt	7	nt	nt	nt
O=C(O)c1ccc(Nc2ccc(F)c(F)c2)c([N+](=O)[O-])c1	-2	36*	-6	27	2	-6	-9	1
CCOC(=O)CN1C(=O)S/C(=C/c2ccc(C)o2)C1=O	17	9	-9	11	3	-3	nt	nt
Cc1ccccc1OCCn1c(=O)sc2ccccc21	17	21*	-25	28	11	-12	14	37*
CO/N=C/Cc1c([N+](=O)[O-])c(C)nn1C	-6	28*	-18	9	1	-3	-7	-11
COCc1cc(C)nc(SCc2ccc([N+](=O)[O-])cc2)c1C#N	0	29*	-17	23	4	-9	9	13
CN(C)Cc1c(C(=O)N/N=C/c2ccccc2OCc2c(F)cccc2Cl)nnn1-c1nonc1N	46	35*	-14	14	4	-40	34*	66*
CCOC(=O)C(C)On1c(-c2ccc(Cl)cc2)nc2ccc([N+](=O)[O-])cc21 (configuration not stated)	41	26*	9	37	16	-6	35*	52*
CCCCN1C(=O)C(NC(C)=O)c2ccccc21 (configuration not stated)	-17	26*	-6	12	6	1	-15	20
SMILES	TAAR1 antagonist	GPR7 antagonist	OX1R antag-1	OX1R antag-2	TAAR1 agonist	CHO parental Ca	GPR7 antag conf	MCHR1 antagonist
CCN1CCN(C(c2cccs2)C(C)NC(=O)c2ccccc2F)CC1 (configuration not stated)	-9	-11	-18	7	7	-8	nt	nt
CN1C(=O)NC(c2ccccc2[N+](=O)[O-])C2=C1CCCC2=O (configuration not stated)	-1	-4	0	22	8	10	nt	nt
CCCCOCCCNC(=O)C[C@@H]1C[C@@]2(C(=O)OC)CC(C)(C)CC=C2N(Cc2ccco2)C1=O	-35	nt	nt	nt	-2	nt	nt	nt
Cc1ccc(-c2csc(NC(=O)c3ccc(Br)cc3)c2C(=O)O)cc1	24	40*	-19	10	-1	2	62*	46*
COCCN1C(=O)[C@H]2C[C@@]13O[C@H](c1ccc(C(F)(F)F)cc1)N=C3C[C@H](c1ccccc1)[C@H]2C	-34	nt	nt	nt	-2	nt	nt	nt
Cc1ccc(C(=O)OCC(=O)Nc2c(C)n(C)n(-c3ccccc3)c2=O)cc1[N+](=O)[O-]	-8	-4	-16	16	6	-1	nt	nt
CCCS(=O)(=O)NC(=O)C1(C)CCN(C(=O)c2ccccc2OC)C1 (configuration not stated)	-10	nt	nt	nt	1	nt	nt	nt
O=c1c2c(nc3cc(-c4ccc(F)cc4)[nH]n13)CCC2	-6	30*	16	4	1	12	-13	8
Cc1cc(Nc2cccc([N+](=O)[O-])c2)cc(=O)n1-c1cccc([N+](=O)[O-])c1	-6	nt	nt	nt	0	nt	nt	nt
Cc1ccc(-c2ccc(C3C(C#N)=C(N)Oc4n[nH]c(C)c43)o2)cc1 (configuration not stated)	16	26*	8	18	18	-6	49*	72*
CCC(=O)N1CCC1(C)C(=O)Nc1cccc2c1CCCC2 (configuration not stated)	-17	nt	nt	nt	0	nt	nt	nt
c1ccc(Nc2nnc(-c3cccnc3)s2)cc1	1	41*	-20	3	1	11	-1	14
Cc1nc2ccc(S(=O)(=O)CCC(=O)NCc3ccc(Cl)cc3)cc2s1	-32	nt	nt	nt	1	nt	nt	nt
O=C(NCCCCc1ccccc1)c1cccc(NC(=O)c2ccccc2)c1	41	nt	nt	nt	5	nt	nt	nt
N#CCCn1cc(/C=N/O)c(-c2ccc(-c3ccccc3)cc2)n1	6	27*	6	23	1	0	31*	42*
O=C(c1ccco1)N1CCN(S(=O)(=O)c2ccc(Br)s2)CC1	10	47*	-22	12	8	-15	9	-1
N#Cc1ccc(S(=O)(=O)N2CCCc3nc(-c4ccc(F)cc4)ccc32)cc1	4	nt	nt	nt	2	nt	nt	nt
CCN1C(=O)C(CC(=O)Nc2ccc(F)cc2)N(CCCN2CCN(c3ccc(F)cc3)CC2)C1=S (configuration not stated)	53*	33*	-7	9	30	-3	29*	62*
CC(C)(C)c1ccc(C(=O)NCCC(=O)NCc2ccc(F)cc2)cc1	-3	nt	nt	nt	0	nt	nt	nt
